Paper PMC3387282 (ACS medicinal chemistry letters, 2011)
“Also recorded” adds a separate entry of the source. Blank lines part the entries; values can stand above or below the molecule they belong to.

Legend:
MEF Icmt^−/− cells = assay: MTT cell viability in MEF Icmt-/- cells; type: cell-based; settings: for effect on viability in MEF Icmt^−/− cells (in words): MTT; for IC50: read-out: IC50 MEF Icmt^−/−
Icmt = Icmt (Homo sapiens, UniProt O60725); assay: Icmt vapor diffusion assay; type: biochemical; settings: for Icmt inhibition (in words): vapor diffusion assay; for potency relative to 10u: Icmt inhibition
Summary of the method: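 Vapor diffusion Icmt methylation assay. Screening at 10 μM inhibitor, with specific activity given as percent of the no-inhibitor AFC control. Test compounds were also run as possible substrates. IC50 was measured in vitro, Ki was calculated from IC50 by the Cheng–Prusoff method, and inhibition mode was set by further biochemical evaluation.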

MEF Icmt^+/+ cells = assay: MTT cell viability in MEF Icmt+/+ cells; type: cell-based
[1] = system: GFP-K-Ras localization in Jurkat T cells (E 6.1); assay: GFP-K-Ras membrane localization in Jurkat T cells; type: cell-based; settings: 24 h treatment
Summary of the method: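 Jurkat T cells (E 6.1) expressing GFP-KRas treated 24 h with vehicle, test compound at several concentrations, or 25 μM simvastatin as reference. Cells laid on poly-L-lysine-coated coverslips (100 μg/mL) and fixed in 3.7% formaldehyde for 10 min. Fluorescence microscopy scored by eye in random fields of 100 cells as normal plasma membrane, partial, or complete mislocalization.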

Icmt, sequence (O60725 whole entry, the tested form may be a part): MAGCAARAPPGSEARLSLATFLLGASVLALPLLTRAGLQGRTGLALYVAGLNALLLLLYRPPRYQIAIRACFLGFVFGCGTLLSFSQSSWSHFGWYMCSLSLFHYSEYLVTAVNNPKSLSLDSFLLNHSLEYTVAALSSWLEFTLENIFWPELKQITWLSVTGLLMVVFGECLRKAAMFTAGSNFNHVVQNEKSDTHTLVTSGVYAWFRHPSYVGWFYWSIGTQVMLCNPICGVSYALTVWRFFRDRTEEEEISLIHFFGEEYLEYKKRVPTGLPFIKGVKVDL

SMILES: COC(=O)CCSC/C=C(\C)CCn1cc(-c2cccc3ccccc23)nn1 [Compound 10g]
effect on viability in MEF Icmt^−/− cells (in words) (MEF Icmt^−/− cells): did not affect viability
IC50 (MEF Icmt^−/− cells): > 100 µM

SMILES: COC(=O)CCSC/C=C(\C)CCn1cc(CCc2ccc(-c3ccccc3)cc2)nn1 [Compound 10n]
Ki (Icmt): 0.4 µM
mode of Icmt inhibition (Icmt): competitive inhibitor
ligand efficiency (in words) (Icmt; compared with POP-3MB): significantly improved ligand efficiency
Icmt inhibition (in words) (Icmt): more potent than the corresponding carboxylate, 11n
IC50 (MEF Icmt^−/− cells): > 100 µM
activity in MEF Icmt^+/+ versus Icmt^−/− cells (in words) (MEF Icmt^+/+ cells): selectively cytotoxic
GFP-K-Ras membrane localization [1]: decrease in normal membrane localization; also recorded: capable of inducing K-Ras mislocalization

SMILES: COC(=O)CCSC/C=C(\C)CCn1cc(CCc2cccc(-c3ccccc3)c2)nn1 [Compound 10o]
potency relative to 10n (times less potent) (Icmt; ratio of Icmt IC50): ~30
effect on viability in MEF Icmt^−/− cells (in words) (MEF Icmt^−/− cells): did not affect viability
IC50 (MEF Icmt^−/− cells): > 100 µM

SMILES: CC(C)=CCC/C(C)=C/CC/C(C)=C/CSc1ccccc1C(=O)O [FTS, S-farnesylthiosalicylic acid, reference compound]
activity in MEF Icmt^+/+ versus Icmt^−/− cells (in words) (MEF Icmt^+/+ cells): equivalent activity in both cell lines

Other lines, results leading:

Icmt inhibition (in words) (Icmt): further reduced inhibitory activity
SMILES: COC(=O)CCSC/C=C(\C)CCn1cc(CCc2ccccc2-c2ccccc2)nn1 [Compound 10p]

Icmt inhibition (in words) (Icmt): detrimental to inhibition
SMILES: COC(=O)CCSC/C=C(\C)CCn1cc(COc2ccc(-c3ccccc3)cc2)nn1 [Compound 10q]

potency relative to 10u (Icmt): approximately twice as potent
SMILES: COC(=O)CCSC/C=C(\C)CCn1cc(CCc2ccc(-c3ccc(F)cc3)cc2)nn1 [Compound 10s]

potency relative to 10u (Icmt): approximately twice as potent
SMILES: COC(=O)CCSC/C=C(\C)CCn1cc(CCc2ccc(-c3cccc(C#N)c3)cc2)nn1 [Compound 10t]

Icmt inhibition (in words) (Icmt): poor Icmt inhibition
SMILES: C/C(=C\CSCCC(=O)O)CCn1cc(CCOC2CCCCO2)nn1 (stereo not drawn) [Compound 11m]
